Measurements from different studies.
Compare with care: the assays were run in different laboratories.
RET: Proto-oncogene tyrosine-protein kinase receptor Ret (RET, Homo sapiens, UniProt P07949)
RET V804L: Proto-oncogene tyrosine-protein kinase receptor Ret (RET, Homo sapiens, UniProt P07949, V804L)
RET V804M: Proto-oncogene tyrosine-protein kinase receptor Ret (RET, Homo sapiens, UniProt P07949, V804M)

Cc1cccc(-n2ncc3c(O)c(C(=O)Nc4ccc(C)cc4F)c(=O)[nH]c32)c1  remaining activity (RET; enzyme activity, inhibitor, radiometric; 10 µM): 79%
C[C@H](c1ccnc(Nc2nc3ccc(-c4cc(N(C)C)ncn4)cc3[nH]2)c1)N1CCN(C(=O)CC(F)(F)F)CC1  remaining binding (RET V804L; cell-free assay, competition with immobilised ligand; 0.1 µM): 83%
Cc1ccc2c(=O)c(C(=O)Nc3ccc(C)c(C)c3)cn(CC(=O)NC3CCCC3)c2n1  remaining activity (RET; enzyme activity, inhibitor, radiometric; 0.1 µM): 114%
CC/C(=N\NC(=O)NCc1cccc(O)c1)c1ccc(O)c(C)c1O  inhibition (Proto-oncogene tyrosine-protein kinase receptor Ret (RET, Homo sapiens, UniProt P07949, G691S); enzyme activity, inhibitor; 0.1 µM): 5.6%
CCCOc1ccc(OC)c(F)c1C(=O)c1ccc(C(=O)N[C@@H]2CNC[C@H]2NC(=O)c2ccc3[nH]ncc3c2)cc1  remaining activity (RET; enzyme activity, inhibitor; 10 µM): 1%
CO[C@]1(C(=O)N[C@@H](C)c2ccc(-n3cc(F)cn3)nc2)CC[C@H](c2nc(C)cc(Nc3cc(C)[nH]n3)n2)CC1  ΔTm (Proto-oncogene tyrosine-protein kinase receptor Ret (RET, Homo sapiens, UniProt P07949, L760A); thermal stability, DSF; 10 µM): 11.9 °C
CCCCN(CCCC)C(=O)CN1C[C@H](c2cc(OC)c3c(c2)OCO3)[C@@H](C(=O)O)[C@@H]1CC(C)(C)CCC  remaining binding (RET; cell-free assay, competition with immobilised ligand; 1 µM): 100%
COc1ccc(CN2C3CC2CN(c2ccc(-c4cc(OCC(C)(C)O)cn5ncc(C#N)c45)cn2)C3)cn1  ΔTm (RET V804M; thermal stability, DSF; 10 µM): 6.4 °C
CNC(=O)Nc1ccc2c(c1)[C@@]1(CC2)OC(=O)N(CC(=O)N(Cc2ccc(F)cc2)[C@@H](C)C(F)(F)F)C1=O  remaining binding (RET V804L; cell-free assay, competition with immobilised ligand; 1 µM): 94%
COc1ccc(-c2cn3cc(C(=O)N4CC(O)C4)nc3c(=O)n2C)c(F)c1  remaining activity (RET; enzyme activity, inhibitor, radiometric; 0.1 µM): 117%
CC(C)(O)c1cncc(-c2nc3ccc(F)cc3n2C2CC2)c1  remaining binding (RET V804M; cell-free assay, competition with immobilised ligand; 1 µM): 100%
COc1cc(NC(=O)Nc2cc(C)c3nc(NC(=O)c4ccccc4)sc3c2)cc(OC)c1  remaining activity (RET; enzyme activity, inhibitor, radiometric; 0.1 µM): 123%
Nc1ncnc2occ(-c3ccc(NC(=O)Nc4cc(C(F)(F)F)ccc4F)cc3)c12  remaining signal (RET; cell-free assay; 20 µM): 0%
